{"source": "ChEMBL document CHEMBL4840303", "about": "“Design, synthesis, biological evaluation and pharmacophore model analysis of novel tetrahydropyrrolo[3,4-c]pyrazol derivatives as potential TRKs inhibitors” (Eur J Med Chem, 2021)", "key": {"[1]": {"target": "BDNF/NT-3 growth factors receptor (Homo sapiens, UniProt Q16620)", "experiment": "Inhibition of N-terminal GST-tagged human TRKB (456 to 822 residues) expressed in baculovirus infected Sf21 cells using TK as substrate in presence of ATP measured after 40 mins by HTRF assay"}, "[2]": {"target": "NT-3 growth factor receptor (Homo sapiens, UniProt Q16288)", "sequence (Q16288 whole entry, the tested form may be a part)": "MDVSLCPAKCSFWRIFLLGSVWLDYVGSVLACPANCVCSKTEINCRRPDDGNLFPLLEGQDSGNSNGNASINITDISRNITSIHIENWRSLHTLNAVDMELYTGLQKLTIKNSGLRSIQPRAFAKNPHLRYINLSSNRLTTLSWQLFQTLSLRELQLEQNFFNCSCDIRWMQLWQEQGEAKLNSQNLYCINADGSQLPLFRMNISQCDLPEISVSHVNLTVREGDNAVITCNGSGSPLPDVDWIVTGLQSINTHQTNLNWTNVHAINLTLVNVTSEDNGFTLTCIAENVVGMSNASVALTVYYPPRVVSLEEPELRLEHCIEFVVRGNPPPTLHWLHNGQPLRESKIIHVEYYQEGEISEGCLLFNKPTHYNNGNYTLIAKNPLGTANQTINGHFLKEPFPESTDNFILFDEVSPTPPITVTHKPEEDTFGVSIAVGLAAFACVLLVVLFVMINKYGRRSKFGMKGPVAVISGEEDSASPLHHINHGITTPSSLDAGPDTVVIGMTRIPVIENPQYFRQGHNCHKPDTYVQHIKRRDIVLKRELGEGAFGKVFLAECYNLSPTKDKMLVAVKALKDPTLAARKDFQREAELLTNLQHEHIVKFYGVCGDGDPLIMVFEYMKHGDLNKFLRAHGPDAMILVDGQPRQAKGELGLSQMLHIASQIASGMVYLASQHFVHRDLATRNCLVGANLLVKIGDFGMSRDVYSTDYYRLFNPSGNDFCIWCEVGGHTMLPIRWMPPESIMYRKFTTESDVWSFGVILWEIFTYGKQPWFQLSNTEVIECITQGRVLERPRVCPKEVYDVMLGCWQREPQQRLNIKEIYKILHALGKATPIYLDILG", "experiment": "Inhibition of N-terminal GST-tagged human TRKC (456 to 825 residues) expressed in Sf21 using TK as substrate in presence of ATP measured after 40 mins by HTRF assay"}, "[3]": {"test_system": "KM12", "experiment": "Induction of apoptosis in human KM12 cells assessed as viable cells at 125 nM measured after 48 hrs by AnnexinV-FITC/PI staining based flowcytometry assay relative to control", "format": "functional", "details": "read-out: Activity", "method_in_brief": "(§1)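 10^5 cells in Annexin V binding buffer stained with FITC-Annexin V and PI for 10 min at room temperature in the dark, diluted with PBS and analysed by flow cytometry (FITC 494/518 nm, PI 535/617 nm).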"}, "[4]": {"test_system": "KM12", "experiment": "Induction of apoptosis in human KM12 cells assessed as necrotic cells at 125 nM measured after 48 hrs by AnnexinV-FITC/PI staining based flowcytometry assay relative to control", "format": "functional", "method_in_brief": "(§2)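 They were detached with trypsin, washed twice in PBS, and 10^5 cells were suspended in Annexin V binding buffer. Cells were stained with FITC-Annexin V and PI for 10 min at room temperature in the dark, diluted with PBS and analysed by flow cytometry.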"}, "[5]": {"test_system": "KM12", "experiment": "Induction of apoptosis in human KM12 cells assessed as late apoptotic cells at 250 nM measured after 48 hrs by AnnexinV-FITC/PI staining based flowcytometry assay relative to control", "format": "functional", "method_in_brief": "as §2"}, "[6]": {"test_system": "KM12", "experiment": "Induction of apoptosis in human KM12 cells assessed as viable cells at 500 nM measured after 48 hrs by AnnexinV-FITC/PI staining based flowcytometry assay relative to control", "format": "functional", "details": "read-out: Activity", "method_in_brief": "as §1"}, "[7]": {"test_system": "KM12", "experiment": "Induction of apoptosis in human KM12 cells assessed as necrotic cells at 500 nM measured after 48 hrs by AnnexinV-FITC/PI staining based flowcytometry assay relative to control", "format": "functional", "method_in_brief": "as §1"}, "[8]": {"test_system": "KM12", "experiment": "Induction of apoptosis in human KM12 cells assessed as late apoptotic cells at 1000 nM measured after 48 hrs by AnnexinV-FITC/PI staining based flowcytometry assay relative to control", "format": "functional", "method_in_brief": "as §2"}, "[9]": {"test_system": "KM12", "experiment": "Cell cycle arrest in human KM12 cells assessed as accumulation of cells at G1 phase at 62.5 nM measured after 48 hrs by AnnexinV-FITC/PI staining based flowcytometry method relative to control", "format": "functional"}, "[10]": {"test_system": "KM12", "experiment": "Cell cycle arrest in human KM12 cells assessed as accumulation of cells at S phase at 62.5 nM measured after 48 hrs by AnnexinV-FITC/PI staining based flowcytometry method relative to control", "format": "functional"}, "[11]": {"test_system": "KM12", "experiment": "Cell cycle arrest in human KM12 cells assessed as accumulation of cells at less G1 phase at 62.5 nM measured after 48 hrs by AnnexinV-FITC/PI staining based flowcytometry method relative to control", "format": "functional"}, "[12]": {"test_system": "KM12", "experiment": "Cell cycle arrest in human KM12 cells assessed as accumulation of cells at greater G1 phase at 125 nM measured after 48 hrs by AnnexinV-FITC/PI staining based flowcytometry method relative to control", "format": "functional"}, "[13]": {"test_system": "KM12", "experiment": "Cell cycle arrest in human KM12 cells assessed as accumulation of cells at G2 phase at 250 nM measured after 48 hrs by AnnexinV-FITC/PI staining based flowcytometry method relative to control", "format": "functional"}, "[14]": {"test_system": "KM12", "experiment": "Cell cycle arrest in human KM12 cells assessed as accumulation of cells at less G1 phase at 500 nM measured after 48 hrs by AnnexinV-FITC/PI staining based flowcytometry method relative to control", "format": "functional"}, "[15]": {"test_system": "KM12", "experiment": "Cell cycle arrest in human KM12 cells assessed as accumulation of cells at G1 phase at 1000 nM measured after 48 hrs by AnnexinV-FITC/PI staining based flowcytometry method relative to control", "format": "functional"}, "[16]": {"test_system": "KM12", "experiment": "Cell cycle arrest in human KM12 cells assessed as accumulation of cells at G2 phase at 1000 nM measured after 48 hrs by AnnexinV-FITC/PI staining based flowcytometry method relative to control", "format": "functional"}, "[17]": {"test_system": "KM12", "experiment": "Cell cycle arrest in human KM12 cells assessed as accumulation of cells at less G1 phase at 1000 nM measured after 48 hrs by AnnexinV-FITC/PI staining based flowcytometry method relative to control", "format": "functional"}, "[18]": {"target": "Aurora kinase A (Homo sapiens) (UniProt O14965)", "sequence (O14965 whole entry)": "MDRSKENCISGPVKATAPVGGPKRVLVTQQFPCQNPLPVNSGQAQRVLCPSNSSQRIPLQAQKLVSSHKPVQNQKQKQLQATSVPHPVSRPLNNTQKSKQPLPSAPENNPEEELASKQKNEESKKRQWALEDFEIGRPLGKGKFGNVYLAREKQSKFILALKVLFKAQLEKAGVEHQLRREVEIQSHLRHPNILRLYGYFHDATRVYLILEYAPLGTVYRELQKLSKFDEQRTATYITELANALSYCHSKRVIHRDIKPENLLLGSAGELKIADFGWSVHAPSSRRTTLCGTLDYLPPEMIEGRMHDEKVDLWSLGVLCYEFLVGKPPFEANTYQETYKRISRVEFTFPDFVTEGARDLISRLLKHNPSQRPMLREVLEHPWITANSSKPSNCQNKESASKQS", "experiment": "Inhibition of recombinant His-tagged full length human Aurora A expressed in baculovirus expression system at 1 uM measured by select screen assay relative to control", "method_in_brief": "(§3)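 Single-concentration profiling at 1.0 µM in a 28-kinase SelectScreen panel; percent inhibition reported.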"}, "[19]": {"target": "Proto-oncogene tyrosine-protein kinase ROS (Homo sapiens) (UniProt P08922)", "sequence (P08922 whole entry)": "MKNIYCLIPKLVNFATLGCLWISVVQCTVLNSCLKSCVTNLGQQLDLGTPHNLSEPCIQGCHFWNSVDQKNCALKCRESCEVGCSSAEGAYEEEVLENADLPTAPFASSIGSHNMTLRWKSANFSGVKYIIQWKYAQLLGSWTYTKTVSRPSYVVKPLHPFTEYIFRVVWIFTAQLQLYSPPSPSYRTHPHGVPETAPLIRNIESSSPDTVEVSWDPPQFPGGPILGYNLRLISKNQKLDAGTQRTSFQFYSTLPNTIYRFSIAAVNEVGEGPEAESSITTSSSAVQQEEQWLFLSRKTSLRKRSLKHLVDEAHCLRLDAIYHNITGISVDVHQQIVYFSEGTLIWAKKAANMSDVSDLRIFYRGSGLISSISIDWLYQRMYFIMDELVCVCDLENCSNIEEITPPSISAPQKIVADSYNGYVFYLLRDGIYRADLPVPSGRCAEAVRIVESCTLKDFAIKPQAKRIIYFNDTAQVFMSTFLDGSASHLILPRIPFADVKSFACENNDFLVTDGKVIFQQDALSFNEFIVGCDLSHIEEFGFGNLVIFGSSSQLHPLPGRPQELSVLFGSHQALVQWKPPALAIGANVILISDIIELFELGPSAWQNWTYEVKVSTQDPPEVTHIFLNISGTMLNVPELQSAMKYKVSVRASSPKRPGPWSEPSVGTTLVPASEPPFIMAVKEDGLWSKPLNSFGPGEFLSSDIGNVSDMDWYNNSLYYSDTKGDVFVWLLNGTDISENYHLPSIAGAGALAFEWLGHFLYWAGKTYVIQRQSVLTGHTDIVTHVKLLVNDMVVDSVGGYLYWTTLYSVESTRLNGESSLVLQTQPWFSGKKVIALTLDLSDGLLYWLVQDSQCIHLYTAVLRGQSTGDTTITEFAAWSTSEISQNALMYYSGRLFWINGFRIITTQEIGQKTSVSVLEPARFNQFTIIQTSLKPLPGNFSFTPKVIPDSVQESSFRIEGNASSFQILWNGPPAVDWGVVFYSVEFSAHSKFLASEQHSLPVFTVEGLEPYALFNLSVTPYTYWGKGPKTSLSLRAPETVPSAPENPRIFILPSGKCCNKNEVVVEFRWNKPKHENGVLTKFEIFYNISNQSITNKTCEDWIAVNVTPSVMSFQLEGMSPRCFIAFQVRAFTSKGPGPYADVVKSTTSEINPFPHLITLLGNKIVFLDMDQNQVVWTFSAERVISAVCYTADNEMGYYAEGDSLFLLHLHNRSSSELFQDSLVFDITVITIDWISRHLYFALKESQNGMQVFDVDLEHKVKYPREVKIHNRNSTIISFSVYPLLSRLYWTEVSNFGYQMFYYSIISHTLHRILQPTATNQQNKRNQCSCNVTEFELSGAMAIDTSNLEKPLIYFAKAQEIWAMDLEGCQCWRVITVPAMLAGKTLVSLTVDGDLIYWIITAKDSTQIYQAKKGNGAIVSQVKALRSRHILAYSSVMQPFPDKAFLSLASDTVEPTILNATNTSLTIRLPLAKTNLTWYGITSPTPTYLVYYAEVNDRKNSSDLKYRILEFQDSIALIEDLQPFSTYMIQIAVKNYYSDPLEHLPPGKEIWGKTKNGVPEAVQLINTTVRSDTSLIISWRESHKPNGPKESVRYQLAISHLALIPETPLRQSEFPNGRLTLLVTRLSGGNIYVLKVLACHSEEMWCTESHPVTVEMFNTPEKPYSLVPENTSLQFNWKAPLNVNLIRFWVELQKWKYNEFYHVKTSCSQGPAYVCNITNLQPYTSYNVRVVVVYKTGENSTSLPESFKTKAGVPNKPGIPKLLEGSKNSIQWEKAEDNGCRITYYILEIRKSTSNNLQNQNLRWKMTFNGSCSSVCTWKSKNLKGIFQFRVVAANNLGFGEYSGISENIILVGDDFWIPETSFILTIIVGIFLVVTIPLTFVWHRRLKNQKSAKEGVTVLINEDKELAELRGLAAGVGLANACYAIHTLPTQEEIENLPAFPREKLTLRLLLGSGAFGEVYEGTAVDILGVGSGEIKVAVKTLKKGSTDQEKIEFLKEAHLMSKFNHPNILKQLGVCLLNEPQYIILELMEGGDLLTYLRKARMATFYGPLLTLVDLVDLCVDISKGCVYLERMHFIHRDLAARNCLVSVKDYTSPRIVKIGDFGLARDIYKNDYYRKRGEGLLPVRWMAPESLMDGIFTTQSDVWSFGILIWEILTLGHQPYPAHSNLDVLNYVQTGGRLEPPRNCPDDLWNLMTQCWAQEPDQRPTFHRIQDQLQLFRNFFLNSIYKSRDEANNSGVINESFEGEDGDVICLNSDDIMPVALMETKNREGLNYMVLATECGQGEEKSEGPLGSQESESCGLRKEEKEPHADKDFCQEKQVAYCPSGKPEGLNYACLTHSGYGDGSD", "experiment": "Inhibition of recombinant GST-tagged human ROS1 expressed in baculovirus expression system at 1 uM measured by select screen assay relative to control", "method_in_brief": "as §3"}, "[20]": {"target": "Dual specificity mitogen-activated protein kinase kinase 1 (Homo sapiens) (UniProt Q02750)", "sequence (Q02750 whole entry)": "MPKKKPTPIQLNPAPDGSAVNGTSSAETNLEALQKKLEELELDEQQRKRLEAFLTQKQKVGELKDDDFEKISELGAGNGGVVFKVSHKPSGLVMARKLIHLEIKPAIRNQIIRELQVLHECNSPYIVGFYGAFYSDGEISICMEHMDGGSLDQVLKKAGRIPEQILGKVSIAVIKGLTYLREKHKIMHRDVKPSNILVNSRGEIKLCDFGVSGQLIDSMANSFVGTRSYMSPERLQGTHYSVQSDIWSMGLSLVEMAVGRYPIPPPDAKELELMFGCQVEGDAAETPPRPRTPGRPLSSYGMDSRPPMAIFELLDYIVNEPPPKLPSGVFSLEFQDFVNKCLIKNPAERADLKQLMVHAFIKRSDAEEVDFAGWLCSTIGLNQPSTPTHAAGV", "experiment": "Inhibition of recombinant His-tagged full length human MEK expressed in baculovirus expression system at 1 uM measured by select screen assay relative to control", "method_in_brief": "as §3"}, "[21]": {"target": "Protein kinase C alpha type (Homo sapiens) (UniProt P17252)", "experiment": "Inhibition of recombinant GST-tagged human full length PRKCA expressed in insect expression system at 1 uM measured by select screen assay relative to control", "method_in_brief": "as §3"}, "[22]": {"target": "Serine/threonine-protein kinase pim-1 (Homo sapiens) (UniProt P11309)", "sequence (P11309 whole entry, looked up)": "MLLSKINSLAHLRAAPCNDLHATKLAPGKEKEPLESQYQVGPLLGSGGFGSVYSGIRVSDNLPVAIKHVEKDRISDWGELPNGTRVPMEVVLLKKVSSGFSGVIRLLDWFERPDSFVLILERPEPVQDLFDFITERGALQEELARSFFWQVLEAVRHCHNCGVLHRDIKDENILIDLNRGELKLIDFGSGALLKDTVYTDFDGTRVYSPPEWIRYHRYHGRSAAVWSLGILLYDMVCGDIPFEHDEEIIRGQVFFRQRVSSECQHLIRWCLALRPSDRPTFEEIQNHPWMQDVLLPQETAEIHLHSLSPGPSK", "experiment": "Inhibition of recombinant His-tagged full length human PIM1 expressed in baculovirus expression system at 1 uM measured by select screen assay relative to control", "method_in_brief": "as §3"}, "[23]": {"experiment": "Stability in human plasma assessed as compound remaining incubated for 0 mins by LC-MS/MS analysis", "format": "ADME, cell-free", "details": "read-out: Stability", "method_in_brief": "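Pooled frozen human plasma thawed at 37 °C, centrifuged to remove clots, pH adjusted to 7.4 if required. Spiked to 2 µM final (from 100 µM dosing solution), in duplicate, incubated at 37 °C in a water bath. Sampled at 0, 10, 30, 60 and 120 min, quenched with acetonitrile stop solution containing internal standards, centrifuged, and supernatant analysed by LC-MS/MS for percent remaining.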"}, "[24]": {"experiment": "Clearance in human microsomes assessed as half life at 100 uM measured after 60 mins by LC-MS/MS analysis", "format": "ADME, Liver, Microsome", "method_in_brief": "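Pooled human liver microsomes were diluted to 0.59 mg/mL (working solution) in 100 mM potassium phosphate buffer and pre-warmed at 37 °C. Compound was added from a 100 µM working solution, with NADPH cofactor prepared in 10 mM MgCl2. Incubation ran at 37 °C for 60 min. Aliquots were quenched at 5, 15, 30, 45 and 60 min. A control without NADPH was run in buffer. Samples were analysed by LC-MS/MS.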"}, "[25]": {"experiment": "Half life in Sprague dawley rat at 3 mg/kg, po", "format": "ADME, organism-based", "details": "in vivo", "method_in_brief": "(§4)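 Blood was collected into heparin tubes at specified time points and centrifuged at once (4 °C, 4000 rpm, 20 min). Plasma levels were quantified by LC-MS/MS. Parameters came from noncompartmental analysis.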"}, "[26]": {"experiment": "Cmax in Sprague dawley rat at 3 mg/kg, po", "format": "ADME, organism-based", "set-up": "route oral, dose 3 mg/kg", "details": "in vivo", "method_in_brief": "as §4"}, "[27]": {"experiment": "AUC (last) in Sprague dawley rat at 1 mg/kg, iv", "format": "ADME, organism-based", "set-up": "time 0 - last, route intravenous, dose 1 mg/kg", "details": "in vivo", "method_in_brief": "as §4"}}, "data": [{"smiles": "CN1CCN(c2ccc(C(=O)Nc3n[nH]c4c3CN(Cc3cc(F)cc(F)c3)C4(C)C)cc2)CC1", "values": [{"measurement": "IC50", "setting": "[1]", "result": 0.028, "unit": "µM"}, {"measurement": "IC50", "setting": "[2]", "result": 0.011, "unit": "µM"}, {"measurement": "viability at 0.125 µM", "setting": "[3]", "result": 63.5, "unit": "%"}, {"measurement": "Activity", "setting": "[4]", "result": 0.07, "unit": "%"}, {"measurement": "Activity", "setting": "[5]", "result": 36.84, "unit": "%"}, {"measurement": "viability at 0.5 µM", "setting": "[6]", "result": 25, "unit": "%"}, {"measurement": "Activity", "setting": "[7]", "result": 0.06, "unit": "%"}, {"measurement": "Activity", "setting": "[8]", "result": 39.95, "unit": "%"}, {"measurement": "Activity", "setting": "[9]", "result": 40.3, "unit": "%"}, {"measurement": "Activity", "setting": "[10]", "result": 35.6, "unit": "%"}, {"measurement": "Activity", "setting": "[11]", "result": 3.63, "unit": "%"}, {"measurement": "Activity", "setting": "[12]", "result": 2.45, "unit": "%"}, {"measurement": "Activity", "setting": "[13]", "result": 9.26, "unit": "%"}, {"measurement": "Activity", "setting": "[14]", "result": 7.65, "unit": "%"}, {"measurement": "Activity", "setting": "[15]", "result": 72.8, "unit": "%"}, {"measurement": "Activity", "setting": "[16]", "result": 8.92, "unit": "%"}, {"measurement": "Activity", "setting": "[17]", "result": 7.77, "unit": "%"}, {"measurement": "inhibition", "setting": "[18]", "result": 11, "unit": "%"}, {"measurement": "inhibition", "setting": "[19]", "result": 10, "unit": "%"}, {"measurement": "inhibition", "setting": "[20]", "result": 8, "unit": "%"}, {"measurement": "inhibition", "setting": "[21]", "result": 3, "unit": "%"}, {"measurement": "inhibition", "setting": "[22]", "result": 0, "unit": "%"}, {"measurement": "remaining at 0 h", "setting": "[23]", "result": 100, "unit": "%"}, {"measurement": "microsomal CLint at 100 µM", "setting": "[24]", "result": 46.8, "unit": "µL/min/mg"}, {"measurement": "half-life", "setting": "[25]", "result": 1.89, "unit": "h"}, {"measurement": "Cmax", "setting": "[26]", "result": 603, "unit": "ng/mL"}, {"measurement": "AUC(0-t)", "setting": "[27]", "result": 2030, "unit": "ng·h/mL"}]}]}
